# The sample as a whole holds a higher share of hits than the screen did.
# Ecoli WT expand: growth inhibitors of E. coli BW25113 wild type; growth inhibition, % at 100 µM; 0.15% of 98,000 active; AID 710; OD600 absorbance;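 active = growth inhibition above about 50% at one test dose, limit read from the data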;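 also: growth measured after 20 h incubation at 37 °C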
# CD11b adhes inh: blocks human CD11b/CD18 adhesion to fibrinogen | K562 CD11b/CD18 adhesion to fibrinogen, ATPlite luminescence; Mn2+ added to activate the integrin | inhibition, % at 10 µM | 0.54% of 93,000 active;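 active = primary inhibition of 50% or more at 10 µM, then 40% or more on retest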
# Target sequence (P05107 whole entry, looked up, other chains not shown): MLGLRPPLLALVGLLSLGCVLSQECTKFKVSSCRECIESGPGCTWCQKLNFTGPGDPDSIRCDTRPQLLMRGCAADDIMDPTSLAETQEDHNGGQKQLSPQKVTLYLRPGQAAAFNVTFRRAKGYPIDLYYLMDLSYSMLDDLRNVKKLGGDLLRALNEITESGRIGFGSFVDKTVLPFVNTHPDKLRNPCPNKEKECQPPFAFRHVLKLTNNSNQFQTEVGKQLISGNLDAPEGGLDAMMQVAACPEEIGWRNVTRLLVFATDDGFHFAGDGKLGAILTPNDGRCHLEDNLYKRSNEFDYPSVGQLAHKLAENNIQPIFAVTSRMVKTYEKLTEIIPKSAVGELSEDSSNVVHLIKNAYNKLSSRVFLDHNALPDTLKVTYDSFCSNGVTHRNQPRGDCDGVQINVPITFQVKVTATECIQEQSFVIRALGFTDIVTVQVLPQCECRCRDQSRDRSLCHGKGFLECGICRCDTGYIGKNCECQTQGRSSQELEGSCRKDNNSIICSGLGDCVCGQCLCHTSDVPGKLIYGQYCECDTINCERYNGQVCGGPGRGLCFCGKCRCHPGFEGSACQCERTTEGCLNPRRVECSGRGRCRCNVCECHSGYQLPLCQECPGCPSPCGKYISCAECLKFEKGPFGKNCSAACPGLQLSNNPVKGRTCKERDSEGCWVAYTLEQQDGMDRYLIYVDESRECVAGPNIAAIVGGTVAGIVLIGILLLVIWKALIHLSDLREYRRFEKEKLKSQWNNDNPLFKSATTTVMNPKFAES
# tolC growth inh: E. coli tolC mutant growth inhibition; E. coli BW25113 tolC mutant growth, OD615; growth inhibition, % at 10 µM (by protocol); 2.2% of 65,000 active;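 active = growth inhibition at or above a cutoff equal to the mean over every tested compound plus 3 SD, cut at about 60% in these data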;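 also: growth measured after 20 h incubation at 37 °C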
#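 Test system: tolC-deleted E. coli BW25113 | Medium: LB with kanamycin 50 µg/mL | Compound dosing: Single concentration, 10 µM final per compound | Schedule: 37 °C, 20 h exposure | Measured by: OD at 615 nm | Evaluation: Percent growth inhibition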
# Phagocytosis inh: inhibitors of macrophage phagocytosis. inhibition, % at 5 µM. J774A.1 macrophage IgG-bead phagocytosis, imaging. 0.07% of 110,000 active. AID 1029;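 active = inhibition above the mean of the plate negative controls plus 5 SD, cut at about 13% in these data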;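 also: phagocytic index as fraction of beads internalized from green versus red external bead signal; plate controls were DMSO negative control for no effect and cytochalasin-D positive control for full effect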
# CD11b adhes enh: enhancers of human CD11b/CD18 binding to fibrinogen; 0.07% of 93,000 active; K562 CD11b/CD18 adhesion to fibrinogen, ATPlite luminescence; AID 1499; activation, % at 10 µM; P05107+P11215;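 active = 10 µM primary screen giving 50% or more activity, confirmed by 40% or more on retest at that dose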
# * = called active by the depositor; · = not tested or not shown; + = active, no number.
SMILES,Ecoli WT expand,CD11b adhes inh,tolC growth inh,Phagocytosis inh,CD11b adhes enh
O=c1[nH]c(SCc2cccc(F)c2)nc2c1CCCC2,·,·,·,-3.1,·
Cc1sc2nc(SCC(=O)N3CCN(CCO)CC3)n(-c3ccccc3)c(=O)c2c1C,7.0,9.7,0.9,+,-4.9
CCC(=O)Nc1ccc(C(=O)NNC(=O)Cc2ccccc2)cc1,·,-23.7,·,·,3.1
O=C(OCC#CCSc1nnc(-c2cccc3ccccc23)o1)c1cccs1,-28.0,-17.9,25.1,0.2,-2.8
COc1ccc(-c2onc(C)c2-c2ccccc2)c(O)c1,-7.0,-19.1,12.2,0.6,-1.7
O=C(Nc1ccc(Cl)cc1)N(Cc1cccs1)Cc1cccs1,-24.0,-52.8,94.8*,0.8,0.2
Cc1ccc(-c2nnc(SCC(=O)Nc3ccc4c(c3)oc3ccccc34)n2C)c(Cl)c1,-4.0,59.9*,·,0.1,-8.1
CCOC(=O)c1ccc(-n2c(C)nc3ccccc3c2=O)cc1,1.0,4.9,-8.5,-0.6,-3.1
CCC(=NC(C)c1ccccc1)c1c(O)n(C)c(=O)n(C)c1=O (centres undefined),1.0,70.6*,6.0,·,-5.3
CCCCOCCCNc1ncnc2c1[nH]c1ccccc12,31.0,100.3*,·,-1.1,-5.8
O=C(O)CSc1cccc[n+]1[O-],3.0,-13.5,·,0.1,1.6
CCOC(=O)c1c(C)n(C)c2ccc(OCC(O)Cn3nc(C)c(Br)c3C)cc12 (centres undefined),·,·,87.8*,·,·
N#Cc1nc(COc2ccccc2F)oc1NCCc1ccccc1,7.0,·,100.0*,-1.3,·
Cn1c(N2CCOCC2)nc2c1c(=O)n(Cc1ccc(Cl)cc1)c(=O)n2C,·,·,3.6,·,·
COc1ccc(Cc2c(N)nc(N)nc2N)cc1,15.0,·,·,·,·
CCOC(=O)c1sc(-c2ccc(F)cc2)cc1NC(=O)Nc1ccccc1OC,·,-3.1,·,-5.5,-0.1
CCOC(=O)c1cnc(-n2nc(C)cc2C)nc1NNc1cc(-c2ccccc2)nc(C)n1,·,·,·,-9.8,·
CC(C)CN1C(=O)c2ccc(C(=O)Nc3ccncc3)cc2C1=O,5.0,81.8*,9.5,-1.2,-2.8
CCOC(=O)c1c(NC(=S)NC(=O)c2ccc(Cn3cc(Cl)cn3)o2)sc2c1CCCCC2,-7.0,3.6,·,5.4,69.0*
CCOc1ccc(S(=O)(=O)Nc2ccccc2C(=O)NCc2ccco2)cc1,-3.0,8.5,33.2,-0.5,-4.4
O=C(CSc1cccc[n+]1[O-])c1cc2ccccc2o1,97.0*,-0.9,5.4,-0.3,0.3
CN(C)c1nc(N2CCCCC2)nc(N2CCCCC2)n1,·,·,3.0,·,·
Cc1cccc(-c2noc(CCCOc3ccc(Cl)cc3Cl)n2)c1,-4.0,98.7*,·,-0.4,-8.9
c1ccc(-c2oc3ncnc(NCCN4CCOCC4)c3c2-c2ccccc2)cc1,-6.0,·,65.0*,-2.0,2.0
O=C(Nc1ccc(Cl)cc1)N(Cc1nc2ccccc2c(=O)[nH]1)Cc1cccs1,·,-13.5,·,-15.9,-4.6
SMILES,Ecoli WT expand,CD11b adhes inh,tolC growth inh,Phagocytosis inh,CD11b adhes enh
c1ccc(CNc2ncnc3ccccc23)cc1,28.0,66.3*,29.6,0.8,-3.9
CC(C)(C)c1cc(C(c2cccnc2)N2CCN(CCO)CC2)cc(C(C)(C)C)c1O (centres undefined),5.0,52.3*,6.8,-0.4,-5.7
CCOC(=O)c1cnc(-n2nc(C)cc2C)nc1NCc1ccccc1,3.0,-42.9,100.0*,6.4,2.8
Cc1ccc(S(=O)(=O)NCCc2ccncc2)cc1,3.0,-46.4,0.3,-2.2,7.2
Fc1ccc2[nH]c3c(N4CCN(c5ccccc5)CC4)ncnc3c2c1,-5.0,3.3,9.1,-5.0,-1.0
COc1ccc(S(=O)(=O)Nc2ccccc2C(=O)NCc2ccco2)cc1Br,4.0,52.8,83.2*,1.1,-9.3
CC(NC(=O)Cc1ccccc1)c1cc2c(cc1Br)OCCCO2 (centres undefined),·,·,·,0.1,·
Cc1ccc(S(=O)(=O)c2nc(Nc3nccs3)sc2Cl)cc1,-5.0,-0.9,98.4*,-0.5,0.2
Cc1ccc(C2NC(=S)NC3=C2C(=O)CC(C)(C)C3)cc1 (centres undefined),·,-16.1,·,2.9,1.5
COc1ccc(C(=O)Nc2ccc(C)cn2)c(OC)c1,2.0,75.6*,2.4,-1.6,-8.2
C=CCNc1ncnc2c1[nH]c1ccccc12,77.0*,29.3,57.4,1.3,-8.6
COc1ccccc1CNc1ncnc2c1cnn2-c1ccccc1,·,·,60.5*,·,·
Cc1cccc(Cn2c(=O)n(Cc3ccco3)c(=O)c3ccccc32)c1,-17.0,-30.6,90.9*,-0.9,0.3
O=C(N/N=C/c1cccc([N+](=O)[O-])c1)C1CC1c1ccccc1 (centres undefined),·,-7.2,·,-6.2,29.4
CCOC(=O)Cc1csc(NS(=O)(=O)c2ccccc2)n1,7.0,·,·,·,·
CCC(C)NC(=O)C(NS(=O)(=O)c1cccc2nsnc12)c1ccccc1 (centres undefined),-1.0,·,-17.9,·,·
O=C(CSCc1ccccc1)N1CCN(Cc2ccc3c(c2)OCO3)CC1,·,·,-12.1,·,·
O=C1CSC(=S)N1Cc1cccnc1,65.0*,-8.9,4.1,2.8,21.4
Cc1cccc(Cn2c(=O)c3c(nc4n3CCCN4Cc3ccccc3)n(C)c2=O)c1,-4.0,18.4,73.7*,-1.6,-0.1
CCSc1nc(N2CCOCC2)c2c(c1C#N)CCCC2,5.0,-6.8,20.6,-0.6,-4.2
COc1ccc(C(NC(=O)C2CCCCC2)c2c(O)ccc3ccccc23)cc1 (centres undefined),·,·,·,-10.8,·
CCC(C)NC(=O)CC(NS(=O)(=O)c1ccc(C)cc1)c1ccc(OC)cc1 (centres undefined),·,·,·,-0.7,·
c1ccc(NCC2OCc3ccccc3CO2)cc1,·,·,·,-7.5,·
CCOC(=O)c1c(NC(=S)NC(=O)c2cnn(CC)c2)sc2c1CCC(C)C2 (centres undefined),-12.0,4.7,·,-2.0,157.2*
Cc1nc2ccccc2c(=O)n1NC(=O)c1ccccc1Cl,-6.0,·,-17.1,·,·
CCC(C(=O)Nc1ccccc1OC)n1c(C(=O)OC)cc2ccsc21 (centres undefined),-21.0,15.8,70.9*,-0.5,-2.5
CCOC(=O)c1ccc(-n2[nH]c(-c3ccccc3)cc2=O)cc1,11.0,·,62.0*,-1.4,·
CCN(CC)S(=O)(=O)c1cccc(C(=O)NC(Cc2c[nH]c3ccccc23)c2nnc3n2CCC3)c1 (centres undefined),·,·,·,-3.7,·
COc1cccc(-c2cc(C(F)(F)F)nc(N3CCOCC3)n2)c1,-2.0,-5.2,67.6*,·,3.8

# Screening results (PubChem)
